According to ChEMBL document CHEMBL4837208, “1,2,4-Triazolo[1,5-a]pyrimidines: Efficient one-step synthesis and functionalization as influenza polymerase PA-PB1 interaction disruptors” (Eur J Med Chem, 2021):

Assays:
[1] = Cytotoxicity against MDCK cells assessed as reduction in cell viability incubated for 48 hrs by MTT assay; assay type: cell-based, Canis lupus familiaris; details: dog
Summary of the method: (§1)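 MDCK cells (2 × 10⁴/well) grown 24 h, then given serial compound dilutions or DMSO in DMEM with 10% FBS for 48 h at 37 °C. MTT (5 mg/mL in PBS) added for 4 h. Lysed overnight with 10% SDS/0.01 N HCl, then OD read at 620 nm. CC50 is the concentration reducing viability by 50%. At least three independent experiments in duplicate.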

[2] = target: PA/PB1 (Influenza A virus (A/Puerto Rico/8/1934(H1N1)), UniProt P03431+P03433); assay: Inhibition of Influenza A virus 6 His-tagged PA (239 to 716 residues) expressed in Escherichia coli BL21 pLysS/GST-tagged PB1 (1 to 25 residues) expressed in Escherichia coli protein-protein interaction using 3.3',5,5' tetramethyl benzidine as substrate by ELISA
Summary of the method: (§2)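 Wells coated with 400 ng 6His-PA(239–716), E. coli BL21(DE3)pLysS-expressed, for 3 h at 37 °C, then blocked with 2% BSA/PBS for 1 h. Then 200 ng GST-PB1(1–25), or GST alone as control, added with compound at various concentrations, overnight at room temperature. Bound PB1 detected with HRP-anti-GST antibody (1:4000 in PBS/2% FBS). IC50 is the concentration halving PA–PB1 binding. At least three independent experiments in duplicate.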

Influenza A virus [3] = assay: Antiviral activity against Influenza A virus A/PR/8/34(H1N1) infected in MDCK cells assessed as inhibition of plaque formation for 48 hrs by plaque reduction assay; assay type: functional, organism-based; details: A/Puerto Rico/8/1934(H1N1)
Summary of the method: (§3)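 MDCK monolayers (5 × 10⁵ cells/well, seeded 24 h earlier) washed with serum-free DMEM. Infected with A/PR/8/34 at 40 PFU/well for 1 h at 37 °C, in DMEM with TPCK-trypsin and 0.14% BSA, with compound or DMSO present. Overlay of the same medium plus 1.2% Avicel and compound. At 48 h, fixed with 4% formaldehyde and stained with 0.1% toluidine blue. Plaques counted against DMSO control set at 100%. At least three independent experiments in duplicate.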

[4] = target: PA/PB1 (Influenza A virus (A/Puerto Rico/8/1934(H1N1)), UniProt P03431+P03433); assay: Inhibition of Influenza A virus PA-PB1 protein-protein interaction by ELISA; assay type: protein assay; summary of the method: as §2
[5] = Cytotoxicity against MDCK cells assessed as reduction in cell viability by MTT assay; assay type: cell-based, Canis lupus familiaris; details: dog; summary of the method: as §1
Influenza A virus [6] = assay: Antiviral activity against Influenza A virus A/PR/8/34(H1N1) infected in MDCK cells assessed as inhibition of viral replication by plaque reduction assay; assay type: functional, organism-based; details: A/Puerto Rico/8/1934(H1N1); summary of the method: as §3
SARS-CoV-2 = assay: microbe, parasite or virus in culture; assay type: functional, organism-based, Vero E6; details: Severe acute respiratory syndrome coronavirus 2, Vero C1008
[7] = target: RNA-directed RNA polymerase (Influenza A virus (strain A/Puerto Rico/8/1934 H1N1), UniProt P03428+P03431+P03433); assay: Inhibition of RdRP activity in Influenza A virus A/PR/8/34(H1N1) infected in HEK293T cells incubated for 24 hrs by minireplicon based dual luciferase assay; assay type: cell-based, Influenza A virus (A/Puerto Rico/8/1934(H1N1))
Summary of the method: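 HEK293T cells (2 × 10⁵/well) plated overnight. Calcium-phosphate transfected with PB1, PB2, PA and NP plasmids (100 ng each), pPolI-Flu-ffLuc reporter (50 ng) and pRL-SV40 (50 ng), with compound or DMSO. Medium replaced at 5 h with compound-containing DMEM. Dual luciferase read at 24 h post-transfection. Firefly normalised to Renilla, with DMSO set at 100% polymerase activity.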

[8] = Cytotoxicity against African green monkey Vero E6 cells assessed as reduction in cell viability incubated for 1 to 2 hrs by MTS assay; assay type: cell-based, Vero C1008; details: chlorocebus sabaeus, time 1-2 hrs
Summary of the method: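 Vero E6 cell viability measured by the colorimetric formazan-based MTS assay. Means of duplicate experiments.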

SMILES	CC50 at 48 h [1] [µM]	IC50 [2] [µM]	EC50 (Influenza A virus [3]) [µM]	EC50 (SARS-CoV-2) [µM]	other results
O=C(Nc1nc2nc(-c3ccccc3)cc(O)n2n1)c1ccccc1	> 250	21	> 100		
O=C(Nc1nc2nccc(-c3ccccc3)n2n1)c1ccccc1	> 250	> 200	> 100		
COc1ccc(C(=O)Nc2nc3n(n2)C(c2ccccc2)C=C(C)N3)cc1 (configuration not stated)					IC50 [4]: 171 µM; CC50 [5]: 240 µM; EC50 (Influenza A virus [6]): > 100 µM
COc1ccc(C(=O)Nc2nc3nc(-c4ccccc4)cc(C)n3n2)cc1	> 250		> 100	> 100	
CCCOc1ccc(C(=O)Nc2nc3nc(-c4ccccc4)cc(C)n3n2)cc1	247		> 100	65.3	
O=C(Nc1nc2nc(-c3ccccc3)ccn2n1)c1ccccc1	> 250	165	> 100		
Cc1cc(-c2ccccc2)nc2nc(NC(=O)c3ccccc3F)nn12	> 250		> 100	30.6	
Cc1cc(-c2ccccc2)nc2nc(C(=O)Nc3ccccc3C(=O)O)nn12	> 250	32	> 100		
COC(=O)c1ccccc1NC(=O)c1nc2nc(C)cc(-c3ccccc3)n2n1	> 250	26.5	> 80		
Cc1cc(-c2ccccc2)nc2nc(NC(=O)c3ccc(N)cc3)nn12	> 250		> 100	44	
NC(=O)c1ccccc1NC(=O)c1nc2ncc(-c3ccccc3)cn2n1	> 250	> 200	> 100		
Cc1cc(-c2ccccc2)nc2nc(NC(=O)c3ccc([N+](=O)[O-])cc3)nn12	> 250		> 100	> 100	
Cc1cc(-c2ccccc2)n2nc(C(=O)Nc3ccccc3C(=O)O)nc2n1	> 250	116	> 100		
Cc1cc(-c2ccccc2)nc2nc(NC(=O)c3ccc(O)c(O)c3)nn12	112		> 100	> 100	
NC(=O)c1c(NC(=O)c2nc3nccc(-c4ccccc4)n3n2)sc2c1CCCCC2	> 200	22	> 60		
NC(=O)c1c(NC(=O)c2nc3ncc(-c4ccccc4)cn3n2)sc2c1CCCCC2	100	35	> 80		
O=C(Nc1nc2ncc(-c3ccccc3)cn2n1)c1ccccc1	> 250	> 200	> 100		
NC(=O)c1ccccc1NC(=O)c1nc2nccc(-c3ccccc3)n2n1	> 250	21	> 100		
Cc1cc(-c2ccccc2)n2nc(-c3nc4ccccc4c(=O)o3)nc2n1	> 250	19.5	16		EC50 [7]: 21 µM
Cc1cc(-c2ccccc2)nc2nc(-c3nc4ccccc4c(=O)o3)nn12	> 200	123	> 100		
COC(=O)c1ccccc1NC(=O)c1nc2nc(-c3ccccc3)cc(C)n2n1	> 250	22.3	> 100		
Cc1cc(-c2ccccc2)nc2nc(C(=O)Nc3ccccc3F)nn12	> 250		83.8	34.5	CC50 [8]: > 100 µM
N#C[C@@]1(c2ccc3c(N)ncnn23)O[C@H](CO)[C@@H](O)[C@H]1O [GS-441524]				0.89	
NC(=O)c1ncn([C@@H]2O[C@H](CO)[C@@H](O)[C@H]2O)n1 [RIBAVIRIN]	> 250		10		EC50 [7]: 16 µM
